The text below walks through data of publication PMC9398498 (Gastric Cancer, 2022).

Data set [1] has as its system GIST-T1 cells. The data set is described as follows: Cell cycle analysis, GIST-T1. It counts as cell-based. The note with it: P < 0.01.
For data set [2], the system named is GIST-T1/IMR cells. Nature of the data set: Cell cycle analysis, GIST-T1/IMR. In kind it is cell-based. The note with it: DMS with IM vs only IM, P < 0.01.
Data set [3] concerns GIST-T1 and GIST-T1/IMR cells. The data set is described as follows: Cell scratch assay. To be noted: DMS (10 µM, 5 h) pretreatment then IM (20 µM) vs only IM treatment, P < 0.01. In kind it is cell-based.
For data set [4], the system named is GIST-T1 and GIST-T1/IMR cells. The data set is described as follows: Longitudinal migration through uncoated Matrigel. In kind it is cell-based. The note with it: both cell lines. The method in brief:
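Parental and resistant GIST-T1 cells were grown in RPMI 1640 with 15% FBS at 37 °C, 5% CO2. Vertical migration was scored as the number of cells passing through uncoated Matrigel.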

Data set [5] deals with GIST-T1 and GIST-T1/IMR cells. The data set is described as follows: Transwell chamber invasion assay. It counts as cell-based. To be noted: DMS pretreatment and then IM treatment, within 48 h. In short, it runs like this:
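Parental and resistant GIST-T1 cells in RPMI 1640 with 15% FBS (37 °C, 5% CO2) were tested in a transwell chamber. Invasion within 48 h was counted as transmembrane cells.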

For data set [6], the system named is GIST-T1 and GIST-T1/IMR cells. Nature of the data set: Plate colony formation experiment. In kind it is cell-based. The note with it: P < 0.01.
Data set [7] has as its system GIST-T1 and GIST-T1/IMR cells. The data set is described as follows: Cell apoptosis analysis. It counts as cell-based.
Data set [8] relates to S1P, SPK1 and ABCC1 protein expression. Nature of the data set: Western blot of SPK1/S1P proteins. It counts as cell-based. To be noted: after DMS blockage for 5 h. The method in brief:
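Lysates of parental and resistant GIST-T1 cells were probed with rabbit polyclonal anti-S1P, anti-SPK1 and anti-β-actin antibodies, plus anti-ABCC1. Bands were visualised by enhanced chemiluminescence.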

The test system of data set [9] is SPK1. The note with it: SPK1 compared to SPK2; cited from earlier work.
Data set [10] in a line: Therapeutic drug monitoring. In kind it is in vivo, human. The note with it: 400 mg/qd; for concentration at 22 h: both, human, plasma, oral, Plasma concentration. In short, it runs like this: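 Patients on oral drug 400 mg once daily for over 1 month (steady state) took the dose at about 12:00. Peripheral venous blood was drawn about 10:00 next morning into anticoagulant tubes and centrifuged at 5000 rpm for 5 min. Plasma was stored at −20 °C, protein-precipitated, centrifuged and injected directly for 2D-LC-UV quantitation.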

The test system of data set [11] is GISTs. To be noted: cited from earlier work.
The conditions of data set [12]: cited from earlier work.

Counter-ions that a name gives are not always drawn. Like-named read-outs stand apart in the source and are kept apart here.

For `CCCCCCCCCCCCC/C=C/[C@@H](O)[C@H](CO)N(C)C` [DMS, N,N-dimethylsphingosine], the “proportion of G0/G1 phase” value is “significantly lower” in data set [1] (GIST-T1, DMS with IM vs only IM) and “significantly lower” in data set [2]. Also, in [3], the scratch healing rate result is “significantly decreased”. For the same compound, in [4] (DMS pretreatment with IM), the “ability of longitudinal migration” value is “further block”. Moreover, in data set [5], the “number of transmembrane cells” value is “further reduced dramatically”. In data set [6] (DMS pretreatment vs IM intervention's group), the Colony formation ability entry is on record as “further reduced”. For the same compound, in data set [7] (after DMS interference vs cells without DMS treatment), the apoptosis rate entry is listed as “significantly higher”. Also, the “protein levels of S1P, ABCC1 and SPK1” value in data set [8] is on record as “decreased”. The “inhibitory activity on sphingosine kinases” value in data set [9] is on record as “high inhibitory activity on SPK1 compared to SPK2”.
For the compound `Cc1ccc(NC(=O)c2ccc(CN3CCN(C)CC3)cc2)cc1Nc1nccc(-c2cccnc2)n1` [IM, Imatinib mesylate], in [10] (29 patients), the “difference between the highest and lowest IM concentration” value was “more than 12 fold”. Moreover, the concentration at 22 h was 1510 ± 842 ng/mL in data set [10] (OCT1 1022C > T (rs 2282143) CC, n=22); 1750 ± 1090 ng/mL in [10] (OCT1 1022C > T (rs 2282143) TC, n=7); 300 ng/mL in data set [10] (OCT1 1222 A > G (rs628031) AA, n=1); 1820 ± 1010 ng/mL in data set [10] (OCT1 1222 A > G (rs628031) AG, n=10); 1500 ± 798 ng/mL in data set [10] (OCT1 1222 A > G (rs628031) GG, n=18); 1580 ± 801 ng/mL in data set [10] (OCT1 1386C > A (rs 622342) AA, n=24). Besides, the concentration at 22 h in data set [10] (OCT1 1386C > A (rs 622342) AC, n=5) was found to be 1490 ± 1380 ng/mL; in data set [10] (OCT1 1795G > A (rs6935207) AA, n=8), 961 ± 401 ng/mL; in data set [10] (OCT1 1795G > A (rs6935207) AG, n=13) it was 1860 ± 978 ng/mL; in data set [10] (OCT1 1795G > A (rs6935207) GG, n=8) it was 1700 ± 890 ng/mL. The “proportion of G0/G1 phase” value in [1] (exposed to IM vs control) is on record as “higher proportion”. The longitudinal migration capacity entry in data set [4] (20 μM of IM for 48 h, P < 0.01) is reported as “decreased significantly”. The “number of colony formation” value in data set [6] (IM intervention vs control) is reported as “significantly less than the control group”. The apoptosis rate entry in [7] (GIST-T1 cells treated with IM alone vs control, P < 0.01) was “higher than that of the control group”. Also, in data set [11] (after 1–3 years of IM treatment), the “GISTs patients developing secondary drug resistance” value is roughly 85%. Moreover, the “pH at which IM tablets dissolve rapidly” value in data set [12] is reported as no more than 5.5.
As to `CNC(=O)c1cc(Oc2ccc(NC(=O)Nc3ccc(Cl)c(C(F)(F)F)c3)c(F)c2)ccn1` [regorafenib], in [11] (use after sunitinib resistance), the “median PFS” value is recorded as 4.8 months and the objective response rate is given as 5.5%.
For the compound `CCn1c(=O)c(-c2cc(NC(=O)Nc3ccccc3)c(F)cc2Br)cc2cnc(NC)cc21` [ripretinib], in data set [11] (phase III trial), the “median PFS” value is reported as 6.3 months and the objective response rate was 9%.
`CCN(CC)CCNC(=O)c1c(C)[nH]c(/C=C2\C(=O)Nc3ccc(F)cc32)c1C` [sunitinib]: in data set [11] (use after IM resistance), the “median PFS” value is 9.9 months and the objective response rate was 5.5%.
